Experimental data reported in ChEMBL document CHEMBL1129660, “Studies on 6-aminoquinolones: synthesis and antibacterial evaluation of 6-amino-8-methylquinolones” (J Med Chem, 1996).
Values after ≈ are worked out from the molar mass of the structure shown.

Experiments:
Assay type in all cases: functional
Staphylococcus aureus [1] = test: Antibacterial activity against Staphylococcus aureus MPR 5
Method in brief: (§1)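 MICs (µg/mL) determined by conventional agar dilution against a panel of eight Gram-negative and five Gram-positive reference strains.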

Shigella = test: Antibacterial activity tested against Shigella enteritidis; method in brief: as §1
Providencia stuartii = test: Antibacterial activity tested against Providencia stuartii CNUR 5; method in brief: as §1
Escherichia coli [2] = test: Antibacterial activity tested against Escherichia coli ISF 432; method in brief: as §1
Enterococcus faecalis = test: Antibacterial activity tested against Streptococcus faecalis LEP Br; method in brief: as §1
Enterobacter cloacae = test: Antibacterial activity tested against Enterobacter cloacae OMNFI 174
Pseudomonas aeruginosa = test: Antibacterial activity tested against P. ae (Pseudomonas aeruginosa) ATCC 9027; method in brief: as §1
[3] = system: Staphylococcus epidermidis; test: Antibacterial activity tested against Staphylococcus epidermidis HCF Berset C; method in brief: as §1
Bacteria = test: Geometric mean of antibacterial activity (Gram +ve bacteria) of the compound
Method in brief: (§2)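 Geometric means calculated from agar-dilution MICs (µg/mL), taken separately across the five Gram-positive and the eight Gram-negative panel strains.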

[4] = Geometric mean of antibacterial activity (Gram -ve bacteria) of the compound; method in brief: as §2
Proteus vulgaris = test: Antibacterial activity tested against Proteus vulgaris CNUR 5; method in brief: as §1
Staphylococcus aureus [5] = test: Antibacterial activity against Staphylococcus aureus ATCC 6538; method in brief: as §1
Escherichia coli [6] = test: Antibacterial activity tested against Escherichia coli ATCC 8739; method in brief: as §1
Klebsiella pneumoniae = test: Antibacterial activity tested against Klebsiella pneumoniae (Klebsiella pneumoniae) ATCC 10031; method in brief: as §1
[7] = system: Staphylococcus epidermidis; test: Antibacterial activity tested against Staphylococcus epidermidis CPHL A2; method in brief: as §1

SMILES | MIC (Staphylococcus aureus [1]) | MIC (Shigella) | MIC (Providencia stuartii) | MIC (Escherichia coli [2]) | MIC (Enterococcus faecalis) | MIC (Enterobacter cloacae) | MIC (Pseudomonas aeruginosa) | MIC [3] | Geometric mean (Bacteria) | Geometric mean [4] | MIC (Proteus vulgaris) | MIC (Staphylococcus aureus [5]) | MIC (Escherichia coli [6]) | MIC (Klebsiella pneumoniae) | MIC [7]
Cc1c(N2CCCCC2)c([N+](=O)[O-])cc2c(=O)c(C(=O)O)cn(C3CC3)c12 | 1 µg/mL (≈ 2.69 µM) | 64 µg/mL (≈ 172 µM) | 64 µg/mL (≈ 172 µM) | 4 µg/mL (≈ 10.8 µM) | 32 µg/mL (≈ 86.2 µM) | 64 µg/mL (≈ 172 µM) | 64 µg/mL (≈ 172 µM) | 8 µg/mL (≈ 21.5 µM) | 9.189 | 41.5 | 64 µg/mL (≈ 172 µM) | 32 µg/mL (≈ 86.2 µM) | 32 µg/mL (≈ 86.2 µM) | 64 µg/mL (≈ 172 µM) | 8 µg/mL (≈ 21.5 µM)
Cc1c(N2CCC3CCCCC3C2)c(N)cc2c(=O)c(C(=O)O)cn(C3CC3)c12 (stereo not given) | 0.06 µg/mL (≈ 0.152 µM) | 2 µg/mL (≈ 5.06 µM) | 1 µg/mL (≈ 2.53 µM) | 4 µg/mL (≈ 10.1 µM) | 2 µg/mL (≈ 5.06 µM) | 4 µg/mL (≈ 10.1 µM) | 64 µg/mL (≈ 162 µM) | 0.125 µg/mL (≈ 0.316 µM) | 0.186 | 4 | 64 µg/mL (≈ 162 µM) | 0.06 µg/mL (≈ 0.152 µM) | 4 µg/mL (≈ 10.1 µM) | 0.125 µg/mL (≈ 0.316 µM) | 0.25 µg/mL (≈ 0.632 µM)
Cc1c(N2CCCC(C)(C)C2)c(N)cc2c(=O)c(C(=O)O)cn(C3CC3)c12 | 0.5 µg/mL (≈ 1.35 µM) | 16 µg/mL (≈ 43.3 µM) | 8 µg/mL (≈ 21.7 µM) | 0.5 µg/mL (≈ 1.35 µM) | 16 µg/mL (≈ 43.3 µM) | 16 µg/mL (≈ 43.3 µM) | 64 µg/mL (≈ 173 µM) | 1 µg/mL (≈ 2.71 µM) | 1.132 | 6.17 | > 128 µg/mL | 0.5 µg/mL (≈ 1.35 µM) | 0.5 µg/mL (≈ 1.35 µM) | 0.5 µg/mL (≈ 1.35 µM) | 1 µg/mL (≈ 2.71 µM)
Cc1c(N2CCCC(C)C2)c(N)cc2c(=O)c(C(=O)O)cn(C3CC3)c12 (stereo not given) | 0.06 µg/mL (≈ 0.169 µM) | 1 µg/mL (≈ 2.81 µM) | 0.25 µg/mL (≈ 0.703 µM) | 0.03 µg/mL (≈ 0.0844 µM) | 2 µg/mL (≈ 5.63 µM) | 1 µg/mL (≈ 2.81 µM) | 4 µg/mL (≈ 11.3 µM) | 0.25 µg/mL (≈ 0.703 µM) | 0.162 | 0.414 | 32 µg/mL (≈ 90 µM) | 0.03 µg/mL (≈ 0.0844 µM) | 0.03 µg/mL (≈ 0.0844 µM) | 0.03 µg/mL (≈ 0.0844 µM) | 0.125 µg/mL (≈ 0.352 µM)
Cc1c(N2CC3CCC2CC3)c(N)cc2c(=O)c(C(=O)O)cn(C3CC3)c12 | 0.03 µg/mL (≈ 0.0816 µM) | 3 µg/mL (≈ 8.16 µM) | 1 µg/mL (≈ 2.72 µM) | 0.3 µg/mL (≈ 0.816 µM) | 4 µg/mL (≈ 10.9 µM) | 4 µg/mL (≈ 10.9 µM) | 16 µg/mL (≈ 43.5 µM) | 1 µg/mL (≈ 2.72 µM) | 0.246 | 2.141 | 64 µg/mL (≈ 174 µM) | 0.03 µg/mL (≈ 0.0816 µM) | 4 µg/mL (≈ 10.9 µM) | 0.03 µg/mL (≈ 0.0816 µM) | 0.25 µg/mL (≈ 0.68 µM)
CN1CCN(c2cc3c(cc2N)c(=O)c(C(=O)O)cn3C2CC2)CC1 | 2 µg/mL (≈ 5.84 µM) | 0.25 µg/mL (≈ 0.73 µM) | 8 µg/mL (≈ 23.4 µM) | 0.03 µg/mL (≈ 0.0876 µM) | 32 µg/mL (≈ 93.5 µM) | 0.25 µg/mL (≈ 0.73 µM) | 4 µg/mL (≈ 11.7 µM) | 4 µg/mL (≈ 11.7 µM) | 4 | 0.642 | 64 µg/mL (≈ 187 µM) | 2 µg/mL (≈ 5.84 µM) | 0.25 µg/mL (≈ 0.73 µM) | 0.03 µg/mL (≈ 0.0876 µM) | 2 µg/mL (≈ 5.84 µM)
Cc1c(N2CCc3ccccc3C2)c([N+](=O)[O-])cc2c(=O)c(C(=O)O)cn(C3CC3)c12 | 0.25 µg/mL (≈ 0.596 µM) | 64 µg/mL (≈ 153 µM) | 64 µg/mL (≈ 153 µM) | 4 µg/mL (≈ 9.54 µM) | 4 µg/mL (≈ 9.54 µM) | 64 µg/mL (≈ 153 µM) | 64 µg/mL (≈ 153 µM) | 2 µg/mL (≈ 4.77 µM) | 3.482 | 45.25 | 64 µg/mL (≈ 153 µM) | 64 µg/mL (≈ 153 µM) | 64 µg/mL (≈ 153 µM) | 64 µg/mL (≈ 153 µM) | 4 µg/mL (≈ 9.54 µM)
Cc1c(N2CC(C)CC(C)C2)c(N)cc2c(=O)c(C(=O)O)cn(C3CC3)c12 (stereo not given) | 0.03 µg/mL (≈ 0.0812 µM) | 2 µg/mL (≈ 5.41 µM) | 0.5 µg/mL (≈ 1.35 µM) | 0.03 µg/mL (≈ 0.0812 µM) | 1 µg/mL (≈ 2.71 µM) | 2 µg/mL (≈ 5.41 µM) | 4 µg/mL (≈ 10.8 µM) | 0.06 µg/mL (≈ 0.162 µM) | 0.079 | 0.641 | 16 µg/mL (≈ 43.3 µM) | 0.03 µg/mL (≈ 0.0812 µM) | 0.125 µg/mL (≈ 0.338 µM) | 0.06 µg/mL (≈ 0.162 µM) | 0.06 µg/mL (≈ 0.162 µM)
Cc1c(N2CCC2)c(N)cc2c(=O)c(C(=O)O)cn(C3CC3)c12 | 8 µg/mL (≈ 25.5 µM) | 16 µg/mL (≈ 51.1 µM) | 64 µg/mL (≈ 204 µM) | 0.25 µg/mL (≈ 0.798 µM) | > 128 µg/mL | 16 µg/mL (≈ 51.1 µM) | > 128 µg/mL | 16 µg/mL (≈ 51.1 µM) | 18.379 | 11.313 | > 128 µg/mL | 8 µg/mL (≈ 25.5 µM) | 16 µg/mL (≈ 51.1 µM) | 0.25 µg/mL (≈ 0.798 µM) | 16 µg/mL (≈ 51.1 µM)
Cc1c(N2CCN(C)CC2)c([N+](=O)[O-])cc2c(=O)c(C(=O)O)cn(C3CC3)c12 | 4 µg/mL (≈ 10.4 µM) | 1 µg/mL (≈ 2.59 µM) | 32 µg/mL (≈ 82.8 µM) | 4 µg/mL (≈ 10.4 µM) | 16 µg/mL (≈ 41.4 µM) | 8 µg/mL (≈ 20.7 µM) | 64 µg/mL (≈ 166 µM) | 4 µg/mL (≈ 10.4 µM) | 4.595 | 13.454 | 64 µg/mL (≈ 166 µM) | 4 µg/mL (≈ 10.4 µM) | 16 µg/mL (≈ 41.4 µM) | 16 µg/mL (≈ 41.4 µM) | 2 µg/mL (≈ 5.18 µM)
Cc1c(N2CCC(C)CC2)c([N+](=O)[O-])cc2c(=O)c(C(=O)O)cn(C3CC3)c12 | 2 µg/mL (≈ 5.19 µM) | 64 µg/mL (≈ 166 µM) | 64 µg/mL (≈ 166 µM) | 2 µg/mL (≈ 5.19 µM) | 32 µg/mL (≈ 83 µM) | 64 µg/mL (≈ 166 µM) | 64 µg/mL (≈ 166 µM) | 4 µg/mL (≈ 10.4 µM) | 8 | 38.054 | 64 µg/mL (≈ 166 µM) | 32 µg/mL (≈ 83 µM) | 32 µg/mL (≈ 83 µM) | 64 µg/mL (≈ 166 µM) | 4 µg/mL (≈ 10.4 µM)
CNc1cc2c(=O)c(C(=O)O)cn(C3CC3)c2c(C)c1N1CCC(C)CC1 | 1 µg/mL (≈ 2.71 µM) | 64 µg/mL (≈ 173 µM) | 16 µg/mL (≈ 43.3 µM) | 0.5 µg/mL (≈ 1.35 µM) | 32 µg/mL (≈ 86.6 µM) | 64 µg/mL (≈ 173 µM) | > 128 µg/mL | 4 µg/mL (≈ 10.8 µM) | 3.031 | 11.313 | > 128 µg/mL | 1 µg/mL (≈ 2.71 µM) | 1 µg/mL (≈ 2.71 µM) | 0.5 µg/mL (≈ 1.35 µM) | 2 µg/mL (≈ 5.41 µM)
Cc1c(N2CCNCC2)c(N)cc2c(=O)c(C(=O)O)cn(C3CC3)c12 | 4 µg/mL (≈ 11.7 µM) | 0.03 µg/mL (≈ 0.0876 µM) | 2 µg/mL (≈ 5.84 µM) | 0.03 µg/mL (≈ 0.0876 µM) | 16 µg/mL (≈ 46.7 µM) | 0.06 µg/mL (≈ 0.175 µM) | 1 µg/mL (≈ 2.92 µM) | 8 µg/mL (≈ 23.4 µM) | 5.28 | 0.158 | 4 µg/mL (≈ 11.7 µM) | 2 µg/mL (≈ 5.84 µM) | 0.03 µg/mL (≈ 0.0876 µM) | 0.03 µg/mL (≈ 0.0876 µM) | 4 µg/mL (≈ 11.7 µM)
CN1CCN(c2nc3c(cc2N)c(=O)c(C(=O)O)cn3C2CC2)CC1 | 4 µg/mL (≈ 11.6 µM) | 0.125 µg/mL (≈ 0.364 µM) | 2 µg/mL (≈ 5.82 µM) | 0.06 µg/mL (≈ 0.175 µM) | 32 µg/mL (≈ 93.2 µM) | 0.125 µg/mL (≈ 0.364 µM) | 2 µg/mL (≈ 5.82 µM) | 4 µg/mL (≈ 11.6 µM) | 6.063 | 0.416 | 64 µg/mL (≈ 186 µM) | 4 µg/mL (≈ 11.6 µM) | 0.125 µg/mL (≈ 0.364 µM) | 0.03 µg/mL (≈ 0.0874 µM) | 4 µg/mL (≈ 11.6 µM)
Nc1cc2c(=O)c(C(=O)O)cn(C3CC3)c2cc1N1CCNCC1 | 64 µg/mL (≈ 195 µM) | 0.25 µg/mL (≈ 0.761 µM) | 32 µg/mL (≈ 97.5 µM) | 0.03 µg/mL (≈ 0.0914 µM) | 128 µg/mL (≈ 390 µM) | 0.25 µg/mL (≈ 0.761 µM) | 2 µg/mL (≈ 6.09 µM) | 16 µg/mL (≈ 48.7 µM) | 42.224 | 0.836 | 32 µg/mL (≈ 97.5 µM) | 64 µg/mL (≈ 195 µM) | 0.25 µg/mL (≈ 0.761 µM) | 0.25 µg/mL (≈ 0.761 µM) | 16 µg/mL (≈ 48.7 µM)
